Measured values reported in ChEMBL document CHEMBL1124782, “DNA binding by antitumor anthracene derivatives” (J Med Chem, 1990).

How the values were obtained:
Nucleic Acid [1] = experiment: Cubic spline relative binding strength was determined by using spectrophotometric titration; type: nucleic-acid assay; conditions: Bos taurus
How it was run: (§1)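 Calf thymus DNA (<3% protein) titrated by UV-visible absorbance in 0.1 M NaCl, 0.01 M sodium phosphate, 0.001 M EDTA, pH 7.0. Drug stock about 2×10^-4 M. DNA prepared fresh at 5×10^-4 M (base pairs) for each titration. Free and bound drug extinction coefficients came from Beer's law plots. Bound/free data were fitted by McGhee-von Hippel equations or by a cubic spline derivative analysis.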

[2] = pKa value for amino group in the compound; type: physicochemical
How it was run: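 0.2 mmol of compound, as free base or dihydrochloride, was dissolved in 0.0392 N HCl to give 1 mequiv acid beyond full protonation of the amino groups. The solution was stirred and titrated with 0.0242 N NaOH with pH monitoring. Macroscopic pKa was read at 0.5 equiv base per functional group. Poorly soluble material was titrated in very dilute solution.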

Nucleic Acid [3] = experiment: Apparent binding constant (McGhee-von Hippel) was determined by using spectrophotometric titration; type: nucleic-acid assay; conditions: Bos taurus; how it was run: as §1
Nucleic Acid [4] = experiment: (§2) delta Tm value is the difference between Tm(melting temperature) for calf thymus DNA with drug and without drug(Tm = 71 degree C for DNA alone); type: nucleic-acid assay; conditions: Bos taurus
Nucleic Acid [5] = experiment: as §2; type: functional; conditions: Bos taurus

Row | Relative binding (Nucleic Acid [1]) | pKa [2] | K app (Nucleic Acid [3]) | ΔTm (Nucleic Acid [4]) | pKa ([2]; read-out: pKa1) | pKa ([2]; read-out: pKa2) | pKa ([2]; read-out: pKa3) | pKa ([2]; read-out: pKa4) | Structure (SMILES) | ΔTm (Nucleic Acid [5])
1 | 0.84 | 8 | 0.0532 µM⁻¹ | 13 °C | – | – | – | – | OCCCCCNCc1c2ccccc2c(CNCCCCCO)c2ccccc12 | –
2 | – | – | – | – | 3.1 | 4.2 | 8.45 | 9.45 | CN(C)CCN(C)Cc1c2ccccc2c(CN(C)CCN(C)C)c2ccccc12 | 1 °C
3 | 0.75 | – | 0.1 µM⁻¹ | 12 °C | 3.9 | 5.35 | 8.4 | 9.4 | CN(C)CCNCc1c2ccccc2c(CNCCN(C)C)c2ccccc12 | –
4 | – | – | – | – | – | – | – | – | CC(C)N(CCNCc1c2ccccc2c(CNCCN(C(C)C)C(C)C)c2ccccc12)C(C)C | 9 °C
5 | 1.08 | – | 8.29 µM⁻¹ | > 20 °C | – | – | – | – | CN1CCN=C1/C=C/c1c2ccccc2c(/C=C/C2=NCCN2)c2ccccc12 | –
6 | 0.75 | – | 0.27 µM⁻¹ | 14 °C | – | – | – | – | NCCNCc1c2ccccc2c(CNCCN)c2ccccc12 | –
7 | – | – | – | – | – | – | – | – | CNCCN(C)Cc1c2ccccc2c(CN(C)CCNC)c2ccccc12 | 3 °C
8 | 0.75 | – | 0.0605 µM⁻¹ | 16 °C | 2.4 | 3 | 5.2 | 9.15 | CCN1CCCC(NCc2c3ccccc3c(CNC3CCCN(CC)C3)c3ccccc23)C1 (stereo not given) | –
9 | – | – | – | – | 3.85 | 6.3 | 7.5 | 8.5 | c1ccc2c(CNCCN3CCOCC3)c3ccccc3c(CNCCN3CCOCC3)c2c1 | 5 °C

Row | Structure (SMILES) | Relative binding (Nucleic Acid [1]) | pKa [2] | K app (Nucleic Acid [3]) | ΔTm (Nucleic Acid [4]) | pKa ([2]; read-out: pKa1) | pKa ([2]; read-out: pKa2) | pKa ([2]; read-out: pKa3) | pKa ([2]; read-out: pKa4) | ΔTm (Nucleic Acid [5])
10 | C(=N\NC1=NCCN1)/c1c2ccccc2c(/C=N/NC2=NCCN2)c2ccccc12 [BISANTRENE] | 1.03 | – | 9.03 µM⁻¹ | 19 °C | 6.8 | – | – | – | –
